Reference: ChEMBL document CHEMBL3259728, “Design, synthesis and biological evaluation of some novel substituted quinazolines as antitumor agents” (2014)

Tests used:
Assay type in all cases: functional
[1] = Growth inhibition of human SF539 cells assessed as cell growth at 10^-7 M after 48 hrs by SRB assay; conditions: SF-539, 48 h, read-out: Activity
[2] = Growth inhibition of human OVCAR5 cells assessed as cell growth at 10^-8 M after 48 hrs by SRB assay; conditions: OVCAR-5, 48 h, read-out: Activity
T47D = assay: Growth inhibition of human T47D cells at 10 uM after 48 hrs by SRB assay; conditions: read-out: GI
How it was run: (§1)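 NCI-60 primary one-dose screen run at the US NCI, with human tumour lines from nine cancer types. Compound added once at 10^-5 M, followed by 48 h incubation. End point was sulforhodamine B protein staining read spectrophotometrically. Result given as percent growth of treated cells against untreated controls, reported as % growth inhibition.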

RPMI-8226 = assay: Cytotoxicity against human RPMI8226 cells after 48 hrs by SRB assay; conditions: RPMI-8226, 48 h
How it was run: (§2)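 NCI 60-cell-line panel of human tumour lines from nine cancer types. Continuous 48 h exposure at five 10-fold dilutions from 10^-4 to 10^-8 M, with 5-FU as positive control. SRB protein stain read spectrophotometrically at time zero, untreated control and each concentration. GI50, TGI and LC50 were derived from the [(Ti−Tz)/(C−Tz)]×100 growth relations, and out-of-range values are given as > or < the tested limits.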

DU-145 = assay: Growth inhibition of human DU145 cells at 10 uM after 48 hrs by SRB assay; conditions: DU-145, 48 h, read-out: GI; how it was run: as §1
[3] = Growth inhibition of human OVCAR3 cells at 10 uM after 48 hrs by SRB assay; conditions: OVCAR-3, 48 h, read-out: GI; how it was run: as §1
Malme-3M = assay: Growth inhibition of human MALME-3M cells at 10 uM after 48 hrs by SRB assay; conditions: read-out: GI; how it was run: as §1
PC-3 = assay: Growth inhibition of human PC3 cells at 10 uM after 48 hrs by SRB assay; conditions: PC-3, 48 h, read-out: GI; how it was run: as §1
CCRF-CEM = assay: Growth inhibition of human CCRF-CEM cells at 10 uM after 48 hrs by SRB assay; conditions: read-out: GI
How it was run: (§3)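 NCI primary one-dose screen. A single concentration of 10^-5 M was added to the cell culture, followed by 48 h incubation and an SRB protein-dye endpoint read spectrophotometrically. Results are growth percentage relative to untreated control cells, reported as % growth inhibition.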

[4] = Growth inhibition of human EKVX cells at 10 uM after 48 hrs by SRB assay; conditions: read-out: GI; how it was run: as §1
[5] = Growth inhibition of human Hs578T cells at 10 uM after 48 hrs by SRB assay; conditions: Hs-578T, read-out: GI; how it was run: as §1
A549 = assay: Growth inhibition of human A549 cells at 10 uM after 48 hrs by SRB assay; conditions: A549, 48 h, read-out: GI; how it was run: as §3
MDA-MB-435 = assay: Growth inhibition of human MDA-MB-435 cells at 10 uM after 48 hrs by SRB assay; conditions: MDA-MB-435, 48 h, read-out: GI; how it was run: as §1
[6] = Growth inhibition of human UACC62 cells at 10 uM after 48 hrs by SRB assay; conditions: UACC-62, 48 h, read-out: GI; how it was run: as §1
[7] = Growth inhibition of human HOP92 cells assessed as cell growth at 10^-6 M after 48 hrs by SRB assay; conditions: HOP-92, 48 h, read-out: Activity
MDA-MB-231 = assay: Growth inhibition of human MDA-MB-231 cells at 10 uM after 48 hrs by SRB assay; conditions: MDA-MB-231, 48 h, read-out: GI; how it was run: as §1
KM12 [8] = assay: Cytotoxicity against human KM12 cells after 48 hrs by SRB assay; conditions: KM12, 48 h; how it was run: as §2
NCI-H460 = assay: Growth inhibition of human NCI-H460 cells assessed as cell growth at 10^-6 M after 48 hrs by SRB assay; conditions: NCI-H460, 48 h, read-out: Activity
SK-MEL-2 = assay: Growth inhibition of human SK-MEL-2 cells at 10 uM after 48 hrs by SRB assay; conditions: SK-MEL-2, 48 h, read-out: GI; how it was run: as §1
CAKI-1 = assay: Growth inhibition of human CAKI-1 cells assessed as cell growth at 10^-8 M after 48 hrs by SRB assay; conditions: CAKI-1, 48 h, read-out: Activity
How it was run: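 Five-dose NCI panel protocol. Each dose (10^-4 to 10^-8 M, 10-fold steps) was given as 48 h continuous exposure, and protein was measured by SRB staining. Percentage growth at each level is [(Ti−Tz)/(C−Tz)]×100, where Tz is time-zero absorbance and C is untreated control.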

HT-29 = assay: Growth inhibition of human HT-29 cells assessed as cell growth at 10^-8 M after 48 hrs by SRB assay; conditions: HT-29, 48 h, read-out: Activity
[9] = Growth inhibition of human OVCAR4 cells at 10 uM after 48 hrs by SRB assay; conditions: OVCAR-4, 48 h, read-out: GI; how it was run: as §1
[10] = Growth inhibition of human RXF393 cells at 10 uM after 48 hrs by SRB assay; conditions: RXF 393, 48 h, read-out: GI; how it was run: as §1
NCI-H322M = assay: Growth inhibition of human NCI-H322M cells at 10 uM after 48 hrs by SRB assay; conditions: read-out: GI; how it was run: as §1
U-251 = assay: Growth inhibition of human U251 cells assessed as cell growth at 10^-5 M after 48 hrs by SRB assay; conditions: U-251, 48 h, read-out: Activity
SK-MEL-5 = assay: Growth inhibition of human SK-MEL-5 cells at 10 uM after 48 hrs by SRB assay; conditions: SK-MEL-5, 48 h, read-out: GI; how it was run: as §1
[11] = Growth inhibition of human OVCAR5 cells at 10 uM after 48 hrs by SRB assay; conditions: OVCAR-5, 48 h, read-out: GI; how it was run: as §1
NCI-H226 = assay: Growth inhibition of human NCI-H226 cells at 10 uM after 48 hrs by SRB assay; conditions: NCI-H226, 48 h, read-out: GI; how it was run: as §1
KM12 [12] = assay: Growth inhibition of human KM12 cells at 10 uM after 48 hrs by SRB assay; conditions: KM12, 48 h, read-out: GI; how it was run: as §1
ACHN = assay: Growth inhibition of human ACHN cells at 10 uM after 48 hrs by SRB assay; conditions: read-out: GI; how it was run: as §3
[13] = Growth inhibition of human OVCAR3 cells assessed as cell growth at 10^-7 M after 48 hrs by SRB assay; conditions: OVCAR-3, 48 h, read-out: Activity
IGROV-1 = assay: Growth inhibition of human IGROV1 cells at 10 uM after 48 hrs by SRB assay; conditions: IGROV-1, 48 h, read-out: GI; how it was run: as §1
[14] = read-out: LC50 (the source's name)
[15] = read-out: pLC50 (the source's name) (converted)

## Cc1ccc(-c2nc3ccc(Cl)cc3c(=O)n2/N=C/c2ccccc2)cc1
[1]
  growth at 0.1 µM: 97%
[2]
  growth at 0.01 µM: 96%
T47D
  inhibition of growth at 10 µM: 25%
RPMI-8226; read-out: GI50
  GI50: > 100 µM
RPMI-8226; [14]
  CC50: > 100 µM
RPMI-8226; read-out: TGI
  TGI: > 100 µM
RPMI-8226; read-out: pGI50 (converted)
  GI50: > 100 µM
RPMI-8226; [15]
  CC50: > 100 µM
RPMI-8226; read-out: pTGI
  TGI: > 100 µM
DU-145
  inhibition of growth at 10 µM: 27%
[3]
  inhibition of growth at 10 µM: 42%
Malme-3M
  inhibition of growth at 10 µM: 35%
PC-3
  inhibition of growth at 10 µM: 30%
CCRF-CEM
  inhibition of growth at 10 µM: < 10%
[4]
  inhibition of growth at 10 µM: 40%
[5]
  inhibition of growth at 10 µM: 44%
A549
  inhibition of growth at 10 µM: 87%
MDA-MB-435
  inhibition of growth at 10 µM: 34%
[6]
  inhibition of growth at 10 µM: 23%
[7]
  growth at 1 µM: 85%
MDA-MB-231
  inhibition of growth at 10 µM: 41%
KM12 [8]; read-out: GI50
  GI50: > 100 µM
KM12 [8]; [14]
  CC50: > 100 µM
KM12 [8]; read-out: TGI
  TGI: > 100 µM
KM12 [8]; read-out: pGI50 (converted)
  GI50: > 100 µM
KM12 [8]; [15]
  CC50: > 100 µM
KM12 [8]; read-out: pTGI
  TGI: > 100 µM
NCI-H460
  growth at 1 µM: 85%
SK-MEL-2
  inhibition of growth at 10 µM: < 10%
CAKI-1
  growth at 0.01 µM: 89%
HT-29
  growth at 0.01 µM: 100%
[9]
  inhibition of growth at 10 µM: 86%
[10]
  inhibition of growth at 10 µM: < 10%
NCI-H322M
  inhibition of growth at 10 µM: 24%
U-251
  growth at 10 µM: 32%
SK-MEL-5
  inhibition of growth at 10 µM: < 10%
[11]
  inhibition of growth at 10 µM: 18%
NCI-H226
  inhibition of growth at 10 µM: 14%
KM12 [12]
  inhibition of growth at 10 µM: 18%
ACHN
  inhibition of growth at 10 µM: 74%
[13]
  growth at 0.1 µM: 96%
IGROV-1
  inhibition of growth at 10 µM: 43%

## Cc1ccc(-c2nc3ccc(Cl)cc3c3nnc(S)n23)cc1
T47D
  inhibition of growth at 10 µM: < 10%
DU-145
  inhibition of growth at 10 µM: < 10%
[3]
  inhibition of growth at 10 µM: < 10%
Malme-3M
  inhibition of growth at 10 µM: < 10%
PC-3
  inhibition of growth at 10 µM: < 10%
CCRF-CEM
  inhibition of growth at 10 µM: 12%
[4]
  inhibition of growth at 10 µM: 11%
[5]
  inhibition of growth at 10 µM: < 10%
A549
  inhibition of growth at 10 µM: 11%
MDA-MB-435
  inhibition of growth at 10 µM: < 10%
[6]
  inhibition of growth at 10 µM: < 10%
MDA-MB-231
  inhibition of growth at 10 µM: 16%
SK-MEL-2
  inhibition of growth at 10 µM: < 10%
[9]
  inhibition of growth at 10 µM: < 10%
[10]
  inhibition of growth at 10 µM: < 10%
NCI-H322M
  inhibition of growth at 10 µM: < 10%
SK-MEL-5
  inhibition of growth at 10 µM: 12%
[11]
  inhibition of growth at 10 µM: < 10%
NCI-H226
  inhibition of growth at 10 µM: 27%
KM12 [12]
  inhibition of growth at 10 µM: 11%
ACHN
  inhibition of growth at 10 µM: < 10%
IGROV-1
  inhibition of growth at 10 µM: < 10%
